The target in one series is Mu-type opioid receptor (Homo sapiens, UniProt P35372). Put plainly: Antagonist activity at human mu opioid receptor assessed as inhibition of DAMGO-stimulated [35S]GTPgammaS binding. Type of series: functional. For orientation: GTPγS is a poorly hydrolysed GTP analogue; its binding reports G protein activation.
Series [1] concerns the target T1, Kappa-type opioid receptor (Homo sapiens, UniProt P41145). The series is described as follows: Antagonist activity at human kappa opioid receptor assessed as inhibition of dynorphin A-induced [35S]GTPgammaS binding. It is filed as functional.
Series [2] deals with T1, Kappa-type opioid receptor. Put plainly: Binding affinity to kappa opioid receptor.
Series [3] has as its target Delta-type opioid receptor (Homo sapiens, UniProt P41143). The series is described as follows: Antagonist activity at human delta opioid receptor assessed as inhibition of SNC80-stimulated [35S]GTPgammaS binding. It is filed as functional.
Series [4] is described as follows: Apparent permeability from apical to basolateral side of MDCK cells expressing MDR1. It is filed as ADME, cell-based, Canis lupus familiaris. The following applies: dog. The method in brief:
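MDCK cells stably expressing human MDR1 P-glycoprotein grown as monolayer; apical-to-basolateral transport rate reported in nm/s.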

Series [5] concerns the target Voltage-gated inwardly rectifying potassium channel KCNH2 (Homo sapiens, UniProt Q12809).
The test system of a further series is Rattus norvegicus. The series is described as follows: Antidiuretic activity against U50488-induced diuresis in sc dosed Sprague-Dawley rat. Type of series: functional. The following applies: Urine, read-out: ID50 (the source's name).
The nature of series [6]: Clearance in Sprague-Dawley rat at 2 umol/kg, iv. Type of series: ADME, organism-based. The following applies: in vivo.
Series [7] can be described thus: Half life in Sprague-Dawley rat at 2 umol/kg, iv. The following applies: in vivo. Type of series: ADME, organism-based.
The test system of another series is Plasma. Put plainly: Fraction unbound in rat plasma. It is filed as ADME, cell-free.
Series [8] can be described thus: Oral bioavailability in Sprague-Dawley rat at 6 umol/kg, po. The following applies: in vivo. Type of series: ADME, organism-based.
Series [9] is described as follows: Intrinsic clearance in human liver microsomes. It is filed as ADME, Microsome. The method in brief: (§1)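 Standard liver microsomal stability protocol using human or rat liver microsomes; intrinsic clearance expressed per mg microsomal protein per minute.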
In general terms: Liver microsomes are a subcellular fraction often used to study metabolism.

The nature of series [10]: Volume of distribution at steady state in Sprague-Dawley rat at 2 umol/kg, iv. It is filed as ADME, organism-based. The following applies: in vivo, read-out: Vdss.
Series [11] can be described thus: Intrinsic clearance in rat liver microsomes. Type of series: ADME, Microsome. The method in brief:
as §1

Series [12] is described as follows: Ratio of drug level in brain to plasma in Sprague-Dawley rat at 5 umol/kg, iv. It is filed as ADME, organism-based. The following applies: brain and plasma, read-out: BPR. The method in brief: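 Total brain and plasma concentrations measured 2 h after a 5 µmol/kg intravenous infusion in rats; brain/plasma ratio calculated.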

Molecules are shown by their SMILES. Where only a bound is given, the exact number is not on record here.

Sequence of Delta-type opioid receptor (P41143 whole entry): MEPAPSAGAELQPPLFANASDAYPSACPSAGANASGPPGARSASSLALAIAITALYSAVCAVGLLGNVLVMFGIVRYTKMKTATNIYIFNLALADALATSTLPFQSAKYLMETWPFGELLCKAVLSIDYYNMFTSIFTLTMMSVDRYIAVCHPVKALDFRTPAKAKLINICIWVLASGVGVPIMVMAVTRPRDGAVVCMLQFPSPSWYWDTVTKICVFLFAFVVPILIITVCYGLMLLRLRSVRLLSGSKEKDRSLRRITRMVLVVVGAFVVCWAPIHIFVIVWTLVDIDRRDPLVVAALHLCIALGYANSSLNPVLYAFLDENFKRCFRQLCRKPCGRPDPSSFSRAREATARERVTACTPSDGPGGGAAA
T1 sequence (P41145 whole entry): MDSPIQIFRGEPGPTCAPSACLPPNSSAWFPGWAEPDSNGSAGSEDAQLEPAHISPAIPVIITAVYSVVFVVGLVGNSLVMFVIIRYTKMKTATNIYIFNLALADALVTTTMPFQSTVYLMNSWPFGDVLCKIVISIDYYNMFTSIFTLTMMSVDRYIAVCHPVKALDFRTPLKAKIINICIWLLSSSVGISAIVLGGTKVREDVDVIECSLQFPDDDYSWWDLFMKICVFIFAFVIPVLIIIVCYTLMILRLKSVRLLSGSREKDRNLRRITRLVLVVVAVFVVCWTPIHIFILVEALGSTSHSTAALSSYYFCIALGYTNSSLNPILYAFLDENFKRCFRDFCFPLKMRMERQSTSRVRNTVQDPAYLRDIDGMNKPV
Sequence of Mu-type opioid receptor (P35372 whole entry): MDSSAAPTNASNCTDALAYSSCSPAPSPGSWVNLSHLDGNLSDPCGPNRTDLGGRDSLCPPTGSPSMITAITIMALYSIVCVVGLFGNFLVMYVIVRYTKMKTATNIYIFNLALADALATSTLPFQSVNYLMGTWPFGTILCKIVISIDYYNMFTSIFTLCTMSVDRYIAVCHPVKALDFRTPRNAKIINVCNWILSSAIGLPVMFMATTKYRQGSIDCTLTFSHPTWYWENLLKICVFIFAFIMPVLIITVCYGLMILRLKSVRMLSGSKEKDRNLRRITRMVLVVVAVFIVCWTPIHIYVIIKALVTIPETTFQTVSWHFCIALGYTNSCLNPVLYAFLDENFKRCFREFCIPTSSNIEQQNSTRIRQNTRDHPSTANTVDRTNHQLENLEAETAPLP
Sequence of Voltage-gated inwardly rectifying potassium channel KCNH2 (Q12809 whole entry): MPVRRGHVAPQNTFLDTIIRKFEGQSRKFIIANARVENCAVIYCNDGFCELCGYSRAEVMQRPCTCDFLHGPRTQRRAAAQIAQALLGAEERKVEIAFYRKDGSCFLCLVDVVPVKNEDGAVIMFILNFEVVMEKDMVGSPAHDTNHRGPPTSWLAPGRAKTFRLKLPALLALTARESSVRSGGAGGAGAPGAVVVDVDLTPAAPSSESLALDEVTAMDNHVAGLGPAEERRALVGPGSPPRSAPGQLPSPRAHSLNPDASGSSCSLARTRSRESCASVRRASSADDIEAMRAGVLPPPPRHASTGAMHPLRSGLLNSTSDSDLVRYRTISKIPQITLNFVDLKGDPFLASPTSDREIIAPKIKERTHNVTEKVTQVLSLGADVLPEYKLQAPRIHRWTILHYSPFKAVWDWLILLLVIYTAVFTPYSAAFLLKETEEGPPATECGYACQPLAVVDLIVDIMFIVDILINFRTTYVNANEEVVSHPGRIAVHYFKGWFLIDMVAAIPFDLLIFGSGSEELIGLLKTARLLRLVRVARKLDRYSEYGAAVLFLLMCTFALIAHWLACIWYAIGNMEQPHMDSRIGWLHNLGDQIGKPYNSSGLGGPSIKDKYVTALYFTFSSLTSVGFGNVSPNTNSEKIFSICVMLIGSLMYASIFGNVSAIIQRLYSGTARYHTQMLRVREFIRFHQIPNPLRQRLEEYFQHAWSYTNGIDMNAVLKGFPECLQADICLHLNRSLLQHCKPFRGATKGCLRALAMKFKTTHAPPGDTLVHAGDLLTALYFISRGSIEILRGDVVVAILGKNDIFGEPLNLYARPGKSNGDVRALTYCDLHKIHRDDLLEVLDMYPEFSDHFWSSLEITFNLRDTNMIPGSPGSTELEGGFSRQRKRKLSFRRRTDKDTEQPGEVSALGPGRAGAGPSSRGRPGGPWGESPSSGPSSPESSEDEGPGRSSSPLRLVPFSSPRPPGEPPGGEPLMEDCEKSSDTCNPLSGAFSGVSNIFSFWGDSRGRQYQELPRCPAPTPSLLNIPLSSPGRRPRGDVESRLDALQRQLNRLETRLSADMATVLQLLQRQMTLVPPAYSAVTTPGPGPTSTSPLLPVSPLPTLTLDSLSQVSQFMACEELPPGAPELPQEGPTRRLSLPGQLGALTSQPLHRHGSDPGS

By IC50 is commonly meant the point on the concentration scale where inhibition reaches its midpoint. For the compound `COc1cccc([C@@H](C)N2[C@@H]3CC[C@H]2C[C@H](Oc2cccc(C(N)=O)c2)C3)c1`, the IC50 at Mu-type opioid receptor turned out to be 1050 nM; in series [1], 46 nM.
In the case of `Cc1ccc([C@@H](C)N2[C@@H]3CC[C@H]2C[C@H](Oc2cccc(C(N)=O)c2)C3)s1`, the half-maximal inhibitory concentration (IC50) in series [1] is 111 nM.
The Ki is a dissociation constant, usually derived from enzyme kinetics or from competition with a known ligand. A high value points to a looser hold on the target. The Papp A→B is how fast a substance crosses the layer from the apical side. As for `O=C(Nc1cccc(NC(=O)c2cccc(N3CCOCC3)c2)c1)c1cccc(OC2CCN(CC3CC3)CC2)c1`, in series [2], the Ki was found to be 0.5 nM. Moreover, the IC50 at Mu-type opioid receptor was greater than 30000 nM; in series [1], 77 nM; in [3], greater than 30000 nM. In addition, in [4], the Papp A→B is less than 1 ×10⁻⁶ cm/s.
Regarding `CS(=O)(=O)Cc1ccc(CN2[C@@H]3CC[C@H]2C[C@H](Oc2cccc(C(N)=O)c2)C3)cc1`, the IC50 at Mu-type opioid receptor was found to be 576 nM; in series [1], 39 nM; in series [3], 5390 nM.
Turning to `NC(=O)c1cccc(O[C@@H]2C[C@H]3CC[C@@H](C2)N3Cc2ccncc2)c1`, the IC50 in series [3] is greater than 24700 nM.
As for `CC(c1ccccc1)N1[C@@H]2CC[C@H]1C[C@H](Oc1cccc(C(N)=O)c1)C2` (stereo partly specified), the 50% inhibitory concentration (IC50) on Mu-type opioid receptor was determined as 19800 nM; in series [1], 1000 nM.
As to `NC(=O)c1cccc(O[C@@H]2C[C@H]3CC[C@@H](C2)N3Cc2cccs2)c1`, the IC50 was 9360 nM at Mu-type opioid receptor, 215 nM in [1], 430 nM in series [5] and greater than 30000 nM in series [3].
For `NC(=O)c1cccc(O[C@@H]2C[C@H]3CC[C@@H](C2)N3C2(c3ccccc3)CC2)c1`, the IC50 is greater than 30000 nM on Mu-type opioid receptor and 24200 nM in series [1].
The like results for `C[C@H](c1ccccc1)N1[C@@H]2CC[C@H]1C[C@H](Oc1cccc(C(N)=O)c1)C2` were, in that order, greater than 24400 nM and 683 nM.
Consider `NC(=O)c1cccc(O[C@@H]2C[C@H]3CC[C@@H](C2)N3C2CCCCC2)c1`, for which the IC50 at Mu-type opioid receptor is 9410 nM; in [1] it was 1130 nM.
Regarding `NC(=O)c1cccc(O[C@@H]2C[C@H]3CC[C@@H](C2)N3CC2CC2)c1`, the IC50 on Mu-type opioid receptor is greater than 30000 nM; in [1], 6690 nM; in [3] it was greater than 30000 nM.
For `NC(=O)c1cccc(O[C@@H]2C[C@H]3CC[C@@H](C2)N3CCCc2ccccc2)c1`, the IC50 at Mu-type opioid receptor is 659 nM; in series [1], 342 nM; in series [3] it was 4000 nM.
As to `CC(C)[C@@H](CN1CC[C@@](C)(c2cccc(O)c2)[C@@H](C)C1)NC(=O)[C@H]1Cc2ccccc2CN1`, the Ki in series [2] came to 0.3 nM. Besides, the half-maximal inhibitory concentration (IC50) on Mu-type opioid receptor is 41 nM; in [1], 0.5 nM; in [3], 1280 nM.
`CC(C)(c1ccccc1)N1[C@@H]2CC[C@H]1C[C@H](Oc1cccc(C(N)=O)c1)C2`: the IC50 in series [1] was 13300 nM.
As to `Cc1ccc(CN2[C@@H]3CC[C@H]2C[C@H](Oc2cccc(C(N)=O)c2)C3)o1`, the IC50 at Mu-type opioid receptor came out at 10900 nM; in [1], 386 nM; in [3], 22000 nM.
On to `CC(c1ccncc1)N1[C@@H]2CC[C@H]1C[C@H](Oc1cccc(C(N)=O)c1)C2` (stereo partly specified), for which the IC50 on Mu-type opioid receptor is greater than 30000 nM.
As usually defined, the clearance is a measure of how efficiently the substance is removed, as volume per time. By half-life is commonly meant how long it takes for the measured level to halve. Low readings indicate rapid decline, high ones slow decline. As usually defined, the bioavailability is dose-corrected exposure relative to a reference, in per cent. A low value points to poor availability. Usually microsomal CLint stands for the capacity of the preparation to metabolise the compound, expressed as a volume cleared per time. Higher therefore signals faster metabolism. Take `Cc1ccc(CN2[C@@H]3CC[C@H]2C[C@H](Oc2cccc(C(N)=O)c2)C3)s1`: in the series on Rattus norvegicus, the ED50 is 0.006 µmol/kg. The clearance in series [6] was 113 mL/min/kg. In addition, the half-life in series [7] is 1 h. Further, in the series with Plasma, the PPB was determined as 50%. In series [8], this compound showed a bioavailability of 1.7%. Besides, the intrinsic clearance (microsomal CLint) in series [9] worked out at 31 µL/min/mg; in [11], 379 µL/min/mg. The Vd in [10] was determined as 5.1 L/kg. In addition, the Kp in series [12] was determined as 4. Besides, in series [4], the Papp A→B came out at 13 ×10⁻⁶ cm/s.
Turning to `Cc1ccc(C(C)N2[C@@H]3CC[C@H]2C[C@H](Oc2cccc(C(N)=O)c2)C3)s1` (stereo partly specified), the IC50 in series [1] was determined as 355 nM.
`NC(=O)c1cccc(O[C@@H]2C[C@H]3CC[C@@H](C2)N3C2CCCc3ccccc32)c1` (stereo partly specified): the results for the IC50 (at Mu-type opioid receptor; in series [1]) were 22700 nM and 2190 nM, respectively.
Consider `NC(=O)c1cccc(O[C@@H]2C[C@H]3CC[C@@H](C2)N3Cc2ccc3c(c2)OCO3)c1`, for which the IC50 on Mu-type opioid receptor is 307 nM; in series [1], 11 nM; in series [3] it was 4840 nM.
For `Cc1ccc(CN2[C@@H]3CC[C@H]2C[C@H](Oc2cccc(C(N)=O)c2)C3)cc1`, in that order: 482 nM, 49 nM and 10900 nM.
As to `NC(=O)c1cccc(O[C@@H]2C[C@H]3CC[C@@H](C2)N3Cc2ccccn2)c1`, the concentration for half-maximal inhibition (IC50) on Mu-type opioid receptor is 19000 nM; in series [1], 3160 nM; in [5] it was 1900 nM; in series [3], greater than 30000 nM.
In the case of `Cn1cc(CN2[C@@H]3CC[C@H]2C[C@H](Oc2cccc(C(N)=O)c2)C3)cn1`, the concentration for half-maximal inhibition (IC50) at Mu-type opioid receptor was 9430 nM; in series [1], 524 nM; in series [3], greater than 27300 nM.
As for `Cc1ccccc1CN1[C@@H]2CC[C@H]1C[C@H](Oc1cccc(C(N)=O)c1)C2`, the 50% inhibitory concentration (IC50) is 17600 nM at Mu-type opioid receptor and greater than 30000 nM in series [3].
On to `CN1[C@@H]2CC[C@H]1C[C@H](Oc1cccc(C(N)=O)c1)C2`, for which, in series [1], the half-inhibitory concentration (IC50) stood at 12600 nM.
For the compound `NC(=O)c1cccc(OC2CCN(Cc3ccccc3)CC2)c1`, the Ki in [2] is 75 nM. Besides, the concentration for half-maximal inhibition (IC50) at Mu-type opioid receptor is greater than 30000 nM; in series [1], 585 nM; in series [3], greater than 30000 nM.
In the case of `NC(=O)c1cccc(O[C@@H]2C[C@H]3CC[C@@H](C2)N3CCc2ccccc2)c1`, the results for the IC50 (at Mu-type opioid receptor; in series [1]; in [3]) were 424 nM, 754 nM and 2150 nM, respectively.
Consider `NC(=O)c1cccc(O[C@@H]2C[C@H]3CC[C@@H](C2)N3CC2CCCCC2)c1`, for which the clearance in [6] was determined as 184 mL/min/kg. Also, the half-life in series [7] was 1 h. In addition, the bioavailability in series [8] is 1.8%. Moreover, the microsomal CLint is less than 4 µL/min/mg in series [9] and 196 µL/min/mg in series [11]. For the same compound, in series [10], the Vd came to 9.5 L/kg. For the same compound, the Kp in series [12] stood at 5. In addition, the Papp A→B in [4] was found to be 8.3 ×10⁻⁶ cm/s.
Take `C[C@@H](c1ccccc1)N1[C@@H]2CC[C@H]1C[C@H](Oc1cccc(C(N)=O)c1)C2`: the IC50 is greater than 30000 nM on Mu-type opioid receptor and 20500 nM in series [1].
With `Cc1ccc([C@@H](C)N2[C@@H]3CC[C@H]2C[C@H](Oc2cccc(C(N)=O)c2)C3)cn1`, the PPB with Plasma stood at 81%. Besides, the figures for the intrinsic metabolic clearance (microsomal CLint) in series [9] and in series [11] were less than 4 µL/min/mg and 14 µL/min/mg, respectively. In [4], the Papp A→B stood at 9.1 ×10⁻⁶ cm/s.
Consider `NC(=O)c1cccc(O[C@@H]2C[C@H]3CC[C@@H](C2)N3CC(=O)Nc2ccccc2)c1`, for which the concentration for half-maximal inhibition (IC50) at Mu-type opioid receptor turned out to be 253 nM; in [1], 345 nM; in [5] it was 720 nM; in series [3], 2670 nM.
The like results for `NC(=O)c1cccc(O[C@@H]2C[C@H]3CC[C@@H](C2)N3CC(=O)N2CCCC2)c1` were, in that order, 21100 nM, 3410 nM, greater than 33000 nM and greater than 30000 nM.
The compound `NC(=O)c1cccc(OC2CCN(CC3CC3)CC2)c1` registered a Ki in series [2] of 146 nM. The IC50 in [1] is 28200 nM.
As for `Cc1ccccc1C(C)N1[C@@H]2CC[C@H]1C[C@H](Oc1cccc(C(N)=O)c1)C2` (stereo partly specified), the values for the IC50 (on Mu-type opioid receptor; in [1]) were 16800 nM and 846 nM, respectively.
Turning to `NC(=O)c1cccc(O[C@@H]2C[C@H]3CC[C@@H](C2)N3Cc2cccnc2)c1`, the IC50 was 2890 nM at Mu-type opioid receptor, 431 nM in series [1] and greater than 21900 nM in series [3].
`C[C@H](c1ccnc(Cl)c1)N1[C@@H]2CC[C@H]1C[C@H](Oc1cccc(C(N)=O)c1)C2`: the figures for the IC50 (on Mu-type opioid receptor; in series [1]) were 22900 nM and 307 nM, respectively.
